In ChEMBL document CHEMBL4480399, “Identification of a Benzimidazolecarboxylic Acid Derivative (BAY 1316957) as a Potent and Selective Human Prostaglandin E2 Receptor Subtype 4 (hEP4-R) Antagonist for the Treatment of Endometriosis” (J Med Chem, 2019):
In brackets after ≈: the same amount, converted by molar mass. Activity calls are given as the source filed them.

Assays:
[1] = target: Prostaglandin E2 receptor EP4 subtype (Homo sapiens, UniProt P35408); experiment: Antagonist activity at human EP4R assessed as inhibition of agonist-induced cAMP production by fluorescent cAMP tracer cAMP-d2 based FRET assay; type: functional
[2] = Apparent permeability from apical to basolateral side in human Caco2 cells at 2 uM after 2 hrs by LC/MS/MS analysis; type: ADME, cell-based; conditions: Caco-2
How it was run: (§1)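 Caco-2 cells seeded at 4.5 x 10^4 per well on 0.4 µm inserts and grown 15 days. Assay in FCS-free Hepes-carbonate buffer pH 7.2, with TEER checked. Compound at 2 µM final added apically or basolaterally; both sides sampled before and after 2 h at 37 °C. Papp from peak areas; efflux ratio = Papp B-A / Papp A-B; recovery calculated.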

[3] = Efflux ratio of apparent permeability in human Caco2 cells at 2 uM after 2 hrs by LC/MS/MS analysis; type: ADME, cell-based; conditions: Caco-2; how it was run: as §1
[4] = Intrinsic clearance in Han Wistar rat hepatocytes assessed as blood clearance at 1 uM after 90 mins by LC-MS/MS analysis; type: ADME, cell-based, Hepatocyte
How it was run: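 Rat hepatocytes isolated with a Percoll gradient, viability by trypan blue; 1.0 × 10^6 viable cells/mL in WME + 5% FCS, compound at 1 µM, shaken at 580 rpm. Sampled 2–90 min into cold methanol; LC-MS/MS.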

[5] = target: T1, UDP-glucuronosyltransferase 1A1 (Homo sapiens, UniProt P22309); experiment: Drug metabolism in human hepatocytes assessed as UGT1A1-mediated acylglucuronide metabolite formation at 10 uM after 4 hrs by HPLC-UV and mass spectrometric analysis; type: ADME, cell-based
T1 sequence (P22309 whole entry): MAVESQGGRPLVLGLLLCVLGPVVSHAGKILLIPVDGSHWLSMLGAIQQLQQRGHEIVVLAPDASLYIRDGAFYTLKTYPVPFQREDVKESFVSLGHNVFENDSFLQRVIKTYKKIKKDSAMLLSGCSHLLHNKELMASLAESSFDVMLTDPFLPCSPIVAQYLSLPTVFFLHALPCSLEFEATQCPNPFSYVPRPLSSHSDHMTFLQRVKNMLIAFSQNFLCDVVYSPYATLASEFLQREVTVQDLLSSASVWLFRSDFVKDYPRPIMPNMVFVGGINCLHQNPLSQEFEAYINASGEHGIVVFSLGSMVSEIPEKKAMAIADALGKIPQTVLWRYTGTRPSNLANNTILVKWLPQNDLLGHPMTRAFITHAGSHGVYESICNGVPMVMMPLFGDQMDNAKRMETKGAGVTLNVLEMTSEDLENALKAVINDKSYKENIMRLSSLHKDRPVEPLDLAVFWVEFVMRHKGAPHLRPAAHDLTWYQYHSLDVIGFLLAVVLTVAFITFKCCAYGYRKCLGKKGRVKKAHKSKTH

[6] = target: T2, UDP-glucuronosyltransferase 1A1 (Rattus norvegicus, UniProt Q64550); experiment: Drug metabolism in rat hepatocytes assessed as UGT1A1-mediated acylglucuronide metabolite formation at 10 uM after 4 hrs by HPLC-UV and mass spectrometric analysis; type: ADME, cell-based
T2 sequence (Q64550 whole entry): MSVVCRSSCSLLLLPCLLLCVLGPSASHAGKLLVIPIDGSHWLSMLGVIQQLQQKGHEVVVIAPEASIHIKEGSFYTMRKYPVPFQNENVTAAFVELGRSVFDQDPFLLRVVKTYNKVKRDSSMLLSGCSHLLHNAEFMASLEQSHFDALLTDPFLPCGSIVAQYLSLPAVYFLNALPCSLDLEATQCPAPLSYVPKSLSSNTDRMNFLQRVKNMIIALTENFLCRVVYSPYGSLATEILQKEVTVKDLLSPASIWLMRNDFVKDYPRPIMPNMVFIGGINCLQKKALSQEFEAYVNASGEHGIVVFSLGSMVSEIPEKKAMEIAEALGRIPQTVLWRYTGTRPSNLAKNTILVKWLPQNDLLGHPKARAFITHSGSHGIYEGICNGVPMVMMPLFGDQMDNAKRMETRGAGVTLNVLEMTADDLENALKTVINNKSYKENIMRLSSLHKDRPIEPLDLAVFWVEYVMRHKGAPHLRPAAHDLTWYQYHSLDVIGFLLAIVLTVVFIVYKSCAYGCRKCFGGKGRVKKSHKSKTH

[7] = Half life in Wistar rat at 1 mg/kg, iv by LC-MS/MS analysis; type: ADME, organism-based; conditions: in vivo
How it was run: (§2)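 Male Wistar rats dosed iv (0.3–1 mg/kg) or intragastrically (0.5–10 mg/kg) as solutions with solubilizers such as PEG400; cassette dosing of up to 3 compounds in some studies. Jugular blood taken 2 min to 24 h into Li-heparin tubes. Plasma precipitated with acetonitrile and run by LC-MS/MS. Non-compartmental PK analysis.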

[8] = Dose normalized AUC in Wistar rat at 1 mg/kg, po by LC-MS/MS analysis; type: ADME, organism-based; conditions: in vivo; how it was run: as §2
[9] = Blood clearance in Wistar rat at 1 mg/kg, iv by LC-MS/MS analysis; type: ADME, organism-based; conditions: whole blood; how it was run: as §2
[10] = Volume of distribution at steady state in Wistar rat at 1 mg/kg, iv by LC-MS/MS analysis; type: ADME, organism-based; conditions: in vivo, read-out: Vdss; how it was run: as §2
[11] = Blood clearance in Wistar rat at 1 mg/kg, po by LC-MS/MS analysis; type: ADME, organism-based; conditions: whole blood; how it was run: as §2
[12] = Volume of distribution at steady state in Wistar rat at 1 mg/kg, po by LC-MS/MS analysis; type: ADME, organism-based; conditions: in vivo; how it was run: as §2
[13] = Oral bioavailability in Wistar rat at 1 mg/kg by LC-MS/MS analysis; type: ADME, organism-based; conditions: in vivo; how it was run: as §2
[14] = Kinetic solubility of the compound at pH 6.5; type: physicochemical; conditions: buffer, read-out: Kinetic_solubility
[15] = Lipophilicity, log D of the compound at pH 7.4; type: physicochemical; conditions: buffer
[16] = Kinetic solubility of the compound; type: physicochemical; conditions: read-out: Kinetic_solubility
[17] = target: Prostaglandin E2 receptor EP4 subtype (Mus musculus, UniProt P32240); experiment: Antagonist activity at mouse EP4R assessed as inhibition of agonist-induced cAMP production by fluorescent cAMP tracer cAMP-d2 based FRET assay; type: functional
Rattus norvegicus = experiment: Antinociceptive activity in Sprague-Dawley rat model of dmPGE2-induced pain behavior assessed as increase in paw withdrawal thresholds at 5 mg/kg, po pretreated 60 mins before dmPGE2 addition and measured after 30 mins post dmPGE2 injection; type: functional, organism-based
How it was run: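 Male Sprague-Dawley rats, 220–265 g. Compound suspended in 0.5% CMC and given orally; vehicle controls. At 60 min, 10 µg dmPGE2 in PBS injected into the plantar surface of the left hind paw. Electronic von Frey thresholds taken 30 min later, mean of 3 per paw, against day −1 baseline. Mean ±SD; Grubbs outlier test; 1-way ANOVA with Dunnett's test.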

Prostaglandin E2 receptor EP4 subtype (Homo sapiens, UniProt P35408), sequence (P35408 whole entry): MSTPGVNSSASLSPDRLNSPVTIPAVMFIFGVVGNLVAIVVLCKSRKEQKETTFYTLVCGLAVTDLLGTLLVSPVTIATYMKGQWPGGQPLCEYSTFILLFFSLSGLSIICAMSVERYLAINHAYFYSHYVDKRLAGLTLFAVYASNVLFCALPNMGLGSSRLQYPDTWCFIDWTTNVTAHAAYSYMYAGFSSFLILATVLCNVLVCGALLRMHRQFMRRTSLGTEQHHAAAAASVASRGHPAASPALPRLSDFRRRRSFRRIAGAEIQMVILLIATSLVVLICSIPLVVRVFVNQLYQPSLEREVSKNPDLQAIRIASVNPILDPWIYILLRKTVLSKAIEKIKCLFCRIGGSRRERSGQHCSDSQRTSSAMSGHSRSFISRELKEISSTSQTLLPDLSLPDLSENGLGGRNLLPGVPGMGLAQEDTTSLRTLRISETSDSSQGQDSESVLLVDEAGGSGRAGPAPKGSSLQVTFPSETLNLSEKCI
Prostaglandin E2 receptor EP4 subtype (Mus musculus, UniProt P32240), sequence (P32240 whole entry): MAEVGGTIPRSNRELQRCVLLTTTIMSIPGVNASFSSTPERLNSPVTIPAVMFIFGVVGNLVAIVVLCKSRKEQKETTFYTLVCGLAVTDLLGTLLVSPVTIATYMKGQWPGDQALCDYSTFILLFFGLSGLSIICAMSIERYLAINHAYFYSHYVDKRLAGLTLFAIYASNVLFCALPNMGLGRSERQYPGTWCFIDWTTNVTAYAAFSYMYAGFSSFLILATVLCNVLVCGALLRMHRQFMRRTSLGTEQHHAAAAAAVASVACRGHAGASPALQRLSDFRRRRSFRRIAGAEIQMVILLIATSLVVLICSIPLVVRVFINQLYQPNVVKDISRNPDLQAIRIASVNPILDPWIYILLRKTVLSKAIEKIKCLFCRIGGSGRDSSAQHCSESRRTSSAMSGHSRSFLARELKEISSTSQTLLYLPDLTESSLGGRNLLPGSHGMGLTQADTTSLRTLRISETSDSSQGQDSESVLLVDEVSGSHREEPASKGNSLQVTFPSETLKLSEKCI

SMILES: CCn1c2ccccc2c2cc(-c3nc4cc(C(=O)O)c(F)cc4n3CCOC)ccc21
- IC50 [1]: 34.6 nM

SMILES: CCn1c2ccc(-c3nc4c(C)c(C(=O)O)ccc4n3CCOC)cc2c2c(C)cccc21
- IC50 [1]: 54.6 nM

SMILES: CCn1c2ccc(-c3nc4c(C)c(C(=O)O)ccc4n3CCOC)cc2c2cc(C(F)(F)F)ccc21
- IC50 [1]: 17.4 nM

SMILES: CCn1c2ccccc2c2cc(-c3nc4cc(C(=O)O)ccc4n3-c3ccccc3)ccc21
- IC50 [1]: 3120 nM

SMILES: CCn1c2ccccc2c2cc(-c3nc4cc(C(=O)NS(=O)(=O)N(C)C)ccc4n3CCOC)ccc21
- IC50 [1]: 148 nM

SMILES: CCn1c2ccccc2c2cc(-c3nc4cc(C(=O)O)c(Cl)cc4n3CCOC)ccc21
- IC50 [1]: 751 nM

SMILES: CCn1c2ccc(-c3nc4c(C)c(C(=O)O)ccc4n3CCOC)cc2c2cccc(C)c21
- IC50 [1]: 4.2 nM

SMILES: CCn1c2ccccc2c2cc(-c3nc4cc(-c5n[nH]c(=O)o5)ccc4n3CCOC)ccc21
- Papp A→B at 2 h, 2 µM [2]: 1.24 ×10⁻⁶ cm/s
- efflux ratio at 2 h, 2 µM [3]: 0.9
- CLhep predicted at […], 1 µM [4]: 30 mL/min/kg

SMILES: CCn1c2ccccc2c2cc(-c3nc4c(C)c(C(=O)O)ccc4n3CCOC)ccc21
- IC50 [1]: 24.7 nM
- Papp A→B at 2 h, 2 µM [2]: 13.5 ×10⁻⁶ cm/s
- efflux ratio at 2 h, 2 µM [3]: 1.1
- Drug metabolism [5]: Metabolite_Detected
- Drug metabolism [6]: Metabolite_Detected
- half-life [7]: 294 min
- AUC/dose [8]: 20 kg·h/L
- clearance [9]: 1 mL/min/kg
- Vd [10]: 0.36 L/kg
- CL/F [11]: 1 mL/min/kg
- Vdss [12]: 0.36 L/kg
- bioavailability [13]: 92%
- CLhep predicted at […], 1 µM [4]: 1.67 to 2.5 mL/min/kg
- solubility kinetic [14]: 150 µg/mL (≈ 351 µM)

SMILES: CCn1c2ccccc2c2cc(-c3nc4cc(C(=O)NC)ccc4n3CC3CC3)ccc21
- IC50 [1]: 286 nM
- logD [15]: 4.1
- solubility kinetic [16]: < 0.1 µg/mL

SMILES: CCn1c2ccc(OC(F)(F)F)cc2c2cc(-c3nc4c(C)c(C(=O)O)ccc4n3CCOC)ccc21
- IC50 [1]: 366 nM

SMILES: CCn1c2ccccc2c2cc(-c3nc4cc(-c5noc(=O)[nH]5)ccc4n3CCOC)ccc21
- IC50 [1]: 6.1 nM
- Papp A→B at 2 h, 2 µM [2]: 2.63 ×10⁻⁶ cm/s
- efflux ratio at 2 h, 2 µM [3]: 3.3
- CLhep predicted at […], 1 µM [4]: 11.7 mL/min/kg

SMILES: CCn1c2ccccc2c2cc(-c3nc4cc(C(=O)O)ccc4n3CCOC)ccc21
- IC50 [1]: 4.7 nM
- IC50 [17]: 81 nM

SMILES: CCn1c2ccccc2c2cc(-c3nc4cc(-c5nnn[nH]5)ccc4n3CCOC)ccc21
- IC50 [1]: 6.8 nM

SMILES: CCn1c2ccc(Cl)cc2c2cc(-c3nc4c(C)c(C(=O)O)ccc4n3CCOC)ccc21
- IC50 [1]: 4.4 nM
- Papp A→B at 2 h, 2 µM [2]: 20.8 ×10⁻⁶ cm/s
- efflux ratio at 2 h, 2 µM [3]: 0.5
- CLhep predicted at […], 1 µM [4]: 10 mL/min/kg

SMILES: CCn1c2ccccc2c2cc(-c3nc4cc(S(=O)(=O)O)ccc4n3CCOC)ccc21
- IC50 [1]: 222 nM

SMILES: CCn1c2ccccc2c2cc(-c3nc4c(Cl)c(C(=O)O)ccc4n3CCOC)ccc21
- IC50 [1]: 15.9 nM

SMILES: CCn1c2ccccc2c2cc(-c3nc4cc(C(=O)O)ccc4n3CC3CCO3)ccc21 (stereo not drawn)
- IC50 [1]: 51.5 nM

SMILES: CCn1c2ccc(C)cc2c2cc(-c3nc4c(C)c(C(=O)O)ccc4n3CCOC)ccc21
- Activity (Rattus norvegicus): Active

SMILES: CCn1c2ccccc2c2cc(-c3nc4cc(C(=O)O)ccc4n3C)ccc21
- IC50 [1]: 166 nM

SMILES: CCn1c2ccccc2c2cc(-c3nc4ccc(C(=O)O)cc4n3CCOC)ccc21
- IC50 [1]: 1420 nM

SMILES: CCn1c2ccccc2c2cc(-c3nc4cc(C(=O)NS(C)(=O)=O)ccc4n3CCOC)ccc21
- CLhep predicted at […], 1 µM [4]: 26.7 mL/min/kg

SMILES: CCn1c2ccccc2c2cc(-c3nc4c(F)c(C(=O)O)ccc4n3CCOC)ccc21
- IC50 [1]: 4.3 nM

SMILES: Cn1c2ccccc2c2cc(-c3nc4cc(C(=O)O)ccc4n3CC3CC3)ccc21
- IC50 [1]: 34.2 nM

SMILES: CCn1c2ccccc2c2cc(-c3nc4cc(C(=O)O)ccc4n3CC3CC3)ccc21
- IC50 [1]: 12.8 nM
- IC50 [17]: 113 nM
- logD [15]: 3
- solubility kinetic [16]: 3.2 µg/mL (≈ 7.81 µM)

SMILES: CCn1c2ccc(-c3nc4c(C)c(C(=O)O)ccc4n3CCOC)cc2c2c(Cl)cccc21
- IC50 [1]: 65.5 nM
